Experimental data: ChEMBL document CHEMBL3425484, “Novel N-benzenesulfonyl sophocarpinol derivatives as coxsackie B virus inhibitors” (ACS Med Chem Lett, 2015)

Assays:
[1] = Selectivity index, ratio of TC50 for african green monkey Vero cells to IC50 for Coxsackievirus B3 infected in african green monkey Vero cells; format: toxicity, cell-based; settings: read-out: Selectivity Index
Method in brief: (§1)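 SI is calculated as TC50 (50% inhibition of Vero cell growth) divided by IC50 (50% inhibition of the respective CVB subtype's growth, from the CPE assay in Vero cells, ribavirin as positive control).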

[2] = system: Coxsackievirus; assay: Antiviral activity against Coxsackievirus B3 infected in african green monkey Vero cells assessed as reduction in viral-induced cytopathic effect; format: functional, organism-based
Method in brief: (§2)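 Vero (African green monkey kidney) cells were infected with the CVB subtype and scored by viral cytopathogenic effect (CPE) reduction, with ribavirin as the positive control. IC50 is the concentration that inhibits CVB growth by 50%.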

[3] = Cytotoxicity against african green monkey Vero cells assessed as inhibition of cell growth after 24 hrs by CPE assay; format: cell-based; settings: chlorocebus sabaeus, read-out: TC50
[4] = Selectivity index, ratio of TC50 for african green monkey Vero cells to IC50 for Coxsackievirus B1 infected in african green monkey Vero cells; format: toxicity, cell-based; settings: read-out: Selectivity Index; method in brief: as §1
[5] = Selectivity index, ratio of TC50 for african green monkey Vero cells to IC50 for Coxsackievirus B6 infected in african green monkey Vero cells; format: toxicity, cell-based; settings: read-out: Selectivity Index; method in brief: as §1
[6] = system: Coxsackievirus; assay: Antiviral activity against Coxsackievirus B6 infected in african green monkey Vero cells assessed as reduction in viral-induced cytopathic effect; format: functional, organism-based; method in brief: as §2
[7] = system: Coxsackievirus; assay: Antiviral activity against Coxsackievirus B1 infected in african green monkey Vero cells assessed as reduction in viral-induced cytopathic effect; format: functional, organism-based; method in brief: as §2
[8] = system: Coxsackievirus; assay: Antiviral activity against Coxsackievirus B2 infected in african green monkey Vero cells assessed as reduction in viral-induced cytopathic effect; format: functional, organism-based; method in brief: as §2
[9] = Selectivity index, ratio of TC50 for african green monkey Vero cells to IC50 for Coxsackievirus B2 infected in african green monkey Vero cells; format: toxicity, cell-based; settings: read-out: Selectivity Index; method in brief: as §1
[10] = system: Coxsackievirus; assay: Antiviral activity against Coxsackievirus B5 infected in african green monkey Vero cells assessed as reduction in viral-induced cytopathic effect; format: functional, organism-based; method in brief: as §2

Row | SMILES | selectivity ratio [1] | IC50 [2] [µM] | CC50 at 24 h [3] [µM] | further results
1 | COC(=O)C/C=C\[C@@H]1[C@H]2CCCN3CCC[C@@H](CN1S(=O)(=O)c1ccc(C#N)cc1)[C@@H]23 | 36.3 | 8.04 | 292 | 
2 | N#Cc1ccc(S(=O)(=O)N2C[C@@H]3CCCN4CCC[C@@H]([C@H]34)[C@H]2/C=C\CC(=O)O)cc1 | 14.2 | 52.4 | 745 | 
3 | O=C(O)CCC[C@@H]1[C@H]2CCCN3CCC[C@@H](CN1S(=O)(=O)c1ccccc1[N+](=O)[O-])[C@@H]23 | 5.2 | 78.9 | 410 | 
4 | N#Cc1ccc(S(=O)(=O)N2C[C@@H]3CCCN4CCC[C@@H]([C@H]34)[C@H]2C/C=C/C(=O)O)cc1 | > 15.7 | 29.9 | > 466 | 
5 | COC(=O)CCC[C@@H]1[C@H]2CCCN3CCC[C@@H](CN1S(=O)(=O)c1cccc(C(F)(F)F)c1)[C@@H]23 | 92.4 | 1.98 | 193 | selectivity ratio [4]: 144; selectivity ratio [5]: 139; IC50 [6]: 0.44 µM; IC50 [7]: 1.28 µM; IC50 [8]: 7.61 µM; selectivity ratio [9]: 16.7
6 | N#Cc1cccc(S(=O)(=O)N2C[C@@H]3CCCN4CCC[C@@H]([C@H]34)[C@H]2CCCCO)c1 | 13 | 11.3 | 147 | 
7 | COC(=O)C/C=C/[C@@H]1[C@H]2CCCN3CCC[C@@H](CN1S(=O)(=O)c1cccc(C#N)c1)[C@@H]23 | 9.9 | 7.3 | 72.4 | 
8 | O=C(O)C/C=C\[C@@H]1[C@H]2CCCN3CCC[C@@H](CN1S(=O)(=O)c1cccc([N+](=O)[O-])c1)[C@@H]23 | 7 | 63.6 | 445 | 
9 | O=[N+]([O-])c1ccc(S(=O)(=O)N2C[C@@H]3CCCN4CCC[C@@H]([C@H]34)[C@H]2/C=C\CCO)cc1 | 15.6 | 17 | 265 | 
10 | COC(=O)CCC[C@@H]1[C@H]2CCCN3CCC[C@@H](CN1S(=O)(=O)c1ccc(C(F)(F)F)cc1)[C@@H]23 | 28.9 | 2.54 | 73.4 | 
11 | O=C(O)C/C=C/[C@@H]1[C@H]2CCCN3CCC[C@@H](CN1S(=O)(=O)c1ccccc1C(F)(F)F)[C@@H]23 | 35.4 | 11.1 | 393 | 
12 | COC(=O)C/C=C\[C@@H]1[C@H]2CCCN3CCC[C@@H](CN1S(=O)(=O)c1cc(Br)c(Br)s1)[C@@H]23 | 17.7 | 1.19 | 21.1 | 
13 | N#Cc1ccccc1S(=O)(=O)N1C[C@@H]2CCCN3CCC[C@@H]([C@H]23)[C@H]1/C=C/CC(=O)O | 20.5 | 22.7 | 466 | 
14 | COC(=O)C/C=C\[C@@H]1[C@H]2CCCN3CCC[C@@H](CN1S(=O)(=O)c1ccc([N+](=O)[O-])cc1)[C@@H]23 | 26.4 | 7.02 | 186 | 
15 | COC(=O)C/C=C\[C@@H]1[C@H]2CCCN3CCC[C@@H](CN1S(=O)(=O)c1cccc([N+](=O)[O-])c1)[C@@H]23 | 12.1 | 9.24 | 112 | 
16 | N#Cc1ccccc1S(=O)(=O)N1C[C@@H]2CCCN3CCC[C@@H]([C@H]23)[C@H]1/C=C\CC(=O)O | 15.6 | 27.6 | 430 | 
17 | O=C(O)CCC[C@@H]1[C@H]2CCCN3CCC[C@@H](CN1S(=O)(=O)c1ccc(C(F)(F)F)cc1)[C@@H]23 | 5.2 | 75.4 | 392 | 
18 | O=C(O)C/C=C\[C@@H]1[C@H]2CCCN3CCC[C@@H](CN1S(=O)(=O)c1ccc([N+](=O)[O-])cc1)[C@@H]23 | 6.2 | 49.8 | 309 | 
19 | COC(=O)C/C=C/[C@@H]1[C@H]2CCCN3CCC[C@@H](CN1S(=O)(=O)c1ccccc1C#N)[C@@H]23 | 9 | 8.92 | 80.3 | 
20 | O=C(O)C/C=C\[C@@H]1[C@H]2CCCN3CCC[C@@H](CN1S(=O)(=O)c1cc(Br)c(Br)s1)[C@@H]23 | 3.6 | 53.1 | 191 | 
21 | N#Cc1cccc(S(=O)(=O)N2C[C@@H]3CCCN4CCC[C@@H]([C@H]34)[C@H]2/C=C\CC(=O)O)c1 | 42.7 | 17.4 | 745 | 

Row | SMILES | selectivity ratio [1] | IC50 [2] [µM] | CC50 at 24 h [3] [µM] | further results
22 | O=[N+]([O-])c1ccccc1S(=O)(=O)N1C[C@@H]2CCCN3CCC[C@@H]([C@H]23)[C@H]1CCCCO | 6.8 | 35.7 | 244 | 
23 | COC(=O)C/C=C\[C@@H]1[C@H]2CCCN3CCC[C@@H](CN1S(=O)(=O)c1cccc(C(F)(F)F)c1)[C@@H]23 | 88.3 | 2.24 | 198 | 
24 | COC(=O)CCC[C@@H]1[C@H]2CCCN3CCC[C@@H](CN1S(=O)(=O)c1ccccc1[N+](=O)[O-])[C@@H]23 | 16.7 | 23.9 | 399 | 
25 | N#Cc1cccc(S(=O)(=O)N2C[C@@H]3CCCN4CCC[C@@H]([C@H]34)[C@H]2CCCC(=O)O)c1 | 5.2 | 82.3 | 428 | 
26 | COC(=O)CCC[C@@H]1[C@H]2CCCN3CCC[C@@H](CN1S(=O)(=O)c1cccc(C#N)c1)[C@@H]23 | 24.6 | 11.7 | 288 | 
27 | COC(=O)CCC[C@@H]1[C@H]2CCCN3CCC[C@@H](CN1S(=O)(=O)c1cccc([N+](=O)[O-])c1)[C@@H]23 | 19.7 | 3.51 | 68.9 | 
28 | COC(=O)C/C=C\[C@@H]1[C@H]2CCCN3CCC[C@@H](CN1S(=O)(=O)c1ccccc1C#N)[C@@H]23 | 68.7 | 4.21 | 289 | 
29 | N#Cc1ccccc1S(=O)(=O)N1C[C@@H]2CCCN3CCC[C@@H]([C@H]23)[C@H]1C/C=C/C(=O)O |  | > 155 | 466 | 
30 | NC(=O)c1ncn([C@@H]2O[C@H](CO)[C@@H](O)[C@H]2O)n1 [RIBAVIRIN] |  | 695 | 8200 | IC50 [6]: 1710 µM; IC50 [10]: 911 µM; IC50 [7]: 1950 µM; IC50 [8]: 2100 µM
31 | O=C(O)/C=C/C[C@@H]1[C@H]2CCCN3CCC[C@@H](CN1S(=O)(=O)c1ccccc1C(F)(F)F)[C@@H]23 | 15.6 | 27.2 | 424 | 
32 | COC(=O)C/C=C\[C@@H]1[C@H]2CCCN3CCC[C@@H](CN1S(=O)(=O)c1ccc(C(F)(F)F)cc1)[C@@H]23 | 6.7 | 8.17 | 54.7 | 
33 | O=S(=O)(c1cccc(C(F)(F)F)c1)N1C[C@@H]2CCCN3CCC[C@@H]([C@H]23)[C@H]1/C=C\CCO | 6.2 | 15 | 93.5 | 
34 | O=C(O)C/C=C\[C@@H]1[C@H]2CCCN3CCC[C@@H](CN1S(=O)(=O)c1ccccc1[N+](=O)[O-])[C@@H]23 | 36.8 | 16.2 | 595 | 
35 | N#Cc1cccc(S(=O)(=O)N2C[C@@H]3CCCN4CCC[C@@H]([C@H]34)[C@H]2/C=C\CCO)c1 | 27 | 5.47 | 148 | 
36 | O=S(=O)(c1ccc(C(F)(F)F)cc1)N1C[C@@H]2CCCN3CCC[C@@H]([C@H]23)[C@H]1/C=C\CCO | 22.4 | 4.17 | 93.5 | 
37 | O=C(O)C/C=C\[C@@H]1[C@H]2CCCN3CCC[C@@H](CN1S(=O)(=O)c1ccc(C(F)(F)F)cc1)[C@@H]23 | 14.7 | 18.6 | 272 | 
38 | N#Cc1cccc(S(=O)(=O)N2C[C@@H]3CCCN4CCC[C@@H]([C@H]34)[C@H]2/C=C/CC(=O)O)c1 | 35.5 | 13.1 | 466 | 
39 | COC(=O)C/C=C/[C@@H]1[C@H]2CCCN3CCC[C@@H](CN1S(=O)(=O)c1ccccc1C(F)(F)F)[C@@H]23 | 3.2 | 11.9 | 38.1 | 
40 | O=C(O)C/C=C/[C@@H]1[C@H]2CCCN3CCC[C@@H](CN1S(=O)(=O)c1ccc(C(F)(F)F)cc1)[C@@H]23 | 43.6 | 33.7 | 1470 | 
41 | O=S(=O)(c1ccc(C(F)(F)F)cc1)N1C[C@@H]2CCCN3CCC[C@@H]([C@H]23)[C@H]1CCCCO | 35.5 | 6.55 | 233 | 
42 | COC(=O)C/C=C\[C@@H]1[C@H]2CCCN3CCC[C@@H](CN1S(=O)(=O)c1ccccc1[N+](=O)[O-])[C@@H]23 | 92.1 | 5.23 | 481 | 
